Screens: PubChem BioAssay, The Scripps Research Institute Molecular Screening Center
Hits are enriched below; roughly 4.5% of the tested compounds scored in any of these assays.
TAAR1 ag: agonists of human TAAR1; 0.99% of 360,000 active; CHO RD-HGA16 TAAR1, Fluo-8 calcium fluorescence; vehicle wells 0%, saturating PEA agonist 100%; activation, % at 3 µM; AID 624467;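 active means activation above the mean activation of all test compounds in the run plus 3 SD, cut at about 38% in these data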
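Signal – calcium-sensitive Fluo-8 signal, excitation 470-495, emission 515-575 nm · System – RD-HGA16 (CHO) cells co-expressing Gα16 and hTAAR1 · Incubation – 17-24 h seeding, 75 min 37 °C dye, 30 min RT · Compound dosing – 3 µM single concentration · Repeats – no replicates (n 1)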
OX1R antag-1: blocks the human orexin 1 receptor; AID 485270; inhibition, % at 6.6 µM; OX1R-expressing cells, FRET antagonist read-out; O43613; 1.8% of 330,000 active; in the data active means inhibition mostly above about 38%, no sharp cut-off; inactive means mostly below about 40%;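 further: 0% = agonist challenge alone and 100% = reference antagonist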
Target sequence (O43613 whole entry, looked up): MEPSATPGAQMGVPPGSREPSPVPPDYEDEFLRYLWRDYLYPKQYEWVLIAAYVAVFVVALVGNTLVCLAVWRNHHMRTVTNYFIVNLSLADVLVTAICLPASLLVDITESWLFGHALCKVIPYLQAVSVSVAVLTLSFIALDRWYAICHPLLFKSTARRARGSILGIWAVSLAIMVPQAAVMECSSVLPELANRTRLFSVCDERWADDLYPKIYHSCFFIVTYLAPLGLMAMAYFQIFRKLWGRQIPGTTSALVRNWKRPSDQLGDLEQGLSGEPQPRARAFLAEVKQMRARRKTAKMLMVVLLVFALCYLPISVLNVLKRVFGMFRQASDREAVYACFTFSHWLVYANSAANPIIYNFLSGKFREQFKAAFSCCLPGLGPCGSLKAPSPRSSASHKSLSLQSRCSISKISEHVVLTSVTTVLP
GPR7 antagonist: human neuropeptides B/W receptor 1 antagonism; P48145; GPR7-expressing cells, fluorescence antagonist assay; inhibition, % at 4.4 µM; 1.1% of 290,000 active; AID 1861; in the data active means inhibition above about 16%, passing the limit was not always enough;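 further: cells stimulated with the agonist NPW; 0% = agonist with vehicle and 100% = vehicle without agonist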
TAAR1 antagonist: antagonists of human TAAR1; CHO RD-HGA16 TAAR1, Fluo-8 calcium fluorescence, antagonist; inhibition, % at 3 µM; 1.5% of 360,000 active;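 active means inhibition above a per-plate cutoff, the mean inhibition of test compounds on that plate plus 3 SD, cut at about 49% in these data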;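 further: 0% = DMSO plus EC80 beta-PEA response and 100% = DMSO alone without agonist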
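System: RD-HGA16 CHO cells with stable hTAAR1 and Gα16 | Probe or stimulus: EC80 β-phenethylamine stimulus | Dosing: 3 µM, single point | Times: Dye loading 75 min at 37 °C, then 30 min room temperature | Measured by: Fluo-8 calcium-sensitive fluorescence | Read-out basis: % inhibition of agonist calcium response | Replicates: n of 1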
CHO parental Ca: signal in parental CHO cells, OX1R antagonist counter-screen; parental CHO-K1, ATP-induced calcium, Fluo-8 fluorescence; inhibition, % at 5.6 µM; 0.63% of 330,000 active; AID 463079;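 active means inhibition above that plate's mean sample inhibition plus 3 SD, cut at about 26% in these data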;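 further: 0% = ATP-challenged DMSO wells and 100% = DMSO wells without ATP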
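Test system: untransfected parental CHO cell line; also added: ATP stimulus; dosing: 5.6 µM, single dose; signal: calcium-sensitive Fluo-8 fluorescence; measure: percent inhibition of ATP-evoked calcium rise, normalized to controls; benchmarks: low control ATP plus DMSO, high control DMSO only; replication: one well per compound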
OX1R antag-2: antagonists of human orexin 1 receptor; CHO/OX1R cells, Fluo-8 calcium fluorescence, orexin A; inhibition, % at 5 µM; 0.43% of 330,000 active;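 active means inhibition above its plate's threshold, mean inhibition of all tested compounds on the plate plus 3 SD, cut at about 37% in these data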;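 further: 0% = orexin A challenge wells and 100% = SB-334867-A antagonist wells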
nonsel antag count: nonselective antagonist in TAAR1 antagonist counter-screen; shares compounds with TAAR1 antagonist; counterscreen cell line, calcium fluorescence, antagonist mode; inhibition, % at 3 µM; 77% of 2,400 active; in the data active means inhibition above about 22%;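 further: CHO-Ga16 host cells stimulated with ATP at an EC80 level; 0% = agonist EC80 plus vehicle and 100% = vehicle without agonist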
TAAR1 antag conf: confirmation of human TAAR1 antagonists | shares compounds with TAAR1 antagonist | TAAR1-expressing cells, fluorescence antagonist read-out | inhibition, % at 3 µM | 40% of 2,400 active | AID 651785; in the data active means inhibition above about 49%;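 further: CHO-Ga16 host cells challenged with agonist PEA near its EC80; 0% = agonist at EC80 plus vehicle and 100% = vehicle with no agonist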
Ga16 nonsel ag: nonselective Ga16 agonist in TAAR1 antagonist counter-screen | shares compounds with TAAR1 antagonist | Ga16-expressing cells, calcium fluorescence, agonist counterscreen | activation, % at 3 µM | 18% of 2,400 active | AID 651953; in the data active means activation above about 12%;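 further: 0% = vehicle wells and 100% = saturating stimulus response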
TAAR1 ag counter: TAAR1 agonism, antagonist counter-screen; shares compounds with TAAR1 antagonist; hTAAR1 cell line, fluorescence activation, agonist mode; activation, % at 3 µM; 2% of 2,400 active; AID 651955; in the data active means activation above about 37%;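 further: CHO cells stably expressing TAAR1 with calcium dye readout; 0% = DMSO vehicle and 100% = full agonist response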
* marks the source's active call; other numbers are inactive results; . = not tested or not shown.

SMILES	TAAR1 ag	OX1R antag-1	GPR7 antagonist	TAAR1 antagonist	CHO parental Ca	OX1R antag-2	nonsel antag count	TAAR1 antag conf	Ga16 nonsel ag	TAAR1 ag counter
COc1ccc(C(CNC(=O)c2cccc(N(C)C)c2)N2CCCC2)cc1 (stereo not drawn)	-1	12	-4	-7	-15	-26	.	.	.	.
CC(CCC(=O)O)C1CCC2C3CC(O)C4CC(O)CC[C@]4(C)C3CCC12C (stereo partly drawn)	1	.	.	-24	.	.	.	.	.	.
CCN1C(=O)C2CCCCN2c2ccc(C(=O)NCCOC)cc21 (stereo not drawn)	0	0	-6	-6	2	-12	.	.	.	.
CSCCC(NS(=O)(=O)c1ccc2c(c1)OCCO2)C(=O)N(C)Cc1ccc(C)cc1 (stereo not drawn)	11	2	-13	63*	-14	-25	23*	47	11	11
Cc1cc(C)n(-c2ccc(C(=O)OCC(=O)NC(c3ccccc3)c3ccccc3)cc2)n1	13	11	1	66*	4	-19	27*	52*	7	19
CC(C)(C)OC(=O)C[C@@H]1C/C=C\C[C@@H](CC(=O)N[C@H](CO)Cc2ccccc2)C(=O)N2CCC[C@H]2COC1=O	22	6	.	67*	-8	6	30*	50*	12*	11
CC(O)CNc1ccc([N+](=O)[O-])cc1S(=O)(=O)N1CCOCC1 (stereo not drawn)	-1	22	-8	-9	-10	3	.	.	.	.
CCO[C@@H]1OC(C(=O)N2CCN(Cc3ccc4c(c3)OCO4)CC2)=C[C@H](C2CCCCC2)[C@H]1CCCO	15	29	16	67*	-20	-12	29*	45	9	7
Cc1cccc(/C=C/C(=O)c2cc(Br)ccc(=O)c2O)c1	35	14	-1	51*	-10	-12	36*	27	14*	17
CCCCN1CC(COCc2ccccc2)Oc2cccc(Oc3ccc(F)cc3OC)c2S1(=O)=O (stereo not drawn)	3	.	.	-29	.	.	.	.	.	.
COc1ccc(NC(=O)c2oc3ccc(S(=O)(=O)N4CCC5(CC4)OCCO5)cc3c2C)cc1	22	9	8	56*	-5	16	40*	56*	14*	15
CCN(CC)S(=O)(=O)c1ccc(NC(=O)c2cc(-c3cccs3)nc3ccccc23)cc1	17	5	-8	60*	-12	-1	29*	41	8	6
COc1ccc(-c2cc(C(=O)Nc3cccc(S(=O)(=O)NCc4ccco4)c3)c3ccccc3n2)cc1OC	15	26	14	75*	0	-1	37*	57*	9	7
O=C(Cc1c[nH]c2ccccc12)Nc1ccc(Nc2cccnc2)c(-c2ccc(Cl)c(Cl)c2)c1	11	.	.	71*	.	.	38*	56*	9	10
Cc1cc2c(c(=O)n1Cc1ccccn1)C(c1ccc3c(c1)OCO3)C(C#N)=C(N)O2 (stereo not drawn)	5	8	5	106*	-4	-10	10	12	4	1
O=C(N/N=C/c1ccccc1F)c1ccccc1OCc1ccccc1	7	22	17	51*	-49	-23	9	35	4	4
Cc1c(CC(=O)N2CCC(O)CC2)c(=O)oc2cc3c(cc12)CCC1(CCCCC1)O3	3	.	.	-4	.	.	.	.	.	.
O=C(O)c1ccc(COc2ccccc2C=C2C(=O)c3ccccc3C2=O)cc1	30	29	3	75*	5	-11	37*	54*	11	23
Cc1ccccc1-c1n[nH]nc1C1=CC(=O)C[C@H](c2ccc(F)cc2)C1	-1	.	.	-13	.	.	.	.	.	.
Cc1ccccc1NC(=O)Cc1nc(CSc2nnc(-c3ccc4c(c3)OCO4)o2)cs1	15	35	7	55*	-9	-8	25*	37	8	5
COC(=O)CCN1CCC2CC1c1cc(N3CCCCC3)ccc12 (stereo not drawn)	1	.	.	-11	.	.	.	.	.	.
Fc1ccc(-n2cc(-c3ccccc3)c3c(N4CCOCC4)ncnc32)cc1	8	8	-5	67*	-19	-46	15	36	7	17
COc1ccc(C(=O)NC(=S)NNC(=O)c2cnccn2)cc1	0	12	-6	3	0	-4	.	.	.	.
COc1cccc(N=c2oc3cc(O)ccc3cc2C(=O)NCC2CCCO2)c1 (stereo not drawn)	13	10	10	58*	-6	-3	35*	55*	11	18
CCOC(=O)CCN(C(=O)Nc1ccccc1)C1CCCCC1	2	.	.	7	.	.	.	.	.	.
SMILES	TAAR1 ag	OX1R antag-1	GPR7 antagonist	TAAR1 antagonist	CHO parental Ca	OX1R antag-2	nonsel antag count	TAAR1 antag conf	Ga16 nonsel ag	TAAR1 ag counter
O=C(CCNC(=O)c1ccc([N+](=O)[O-])cc1)Nc1ccc(Cl)c(S(=O)(=O)N2CCOCC2)c1	0	7	.	102*	2	-8	-3	-12	3	3
Cc1ccc(CNC(=O)CC2(CC3=NS(=O)(=O)c4ccccc4N3)CCCC2)cc1	12	13	-5	66*	-6	-11	32*	51*	11	19
CC(O)(c1cccc(F)c1)c1nc(-c2ccoc2)cs1 (stereo not drawn)	2	.	.	-9	.	.	.	.	.	.
COc1cc(OC)c(OC)cc1CNCc1ccco1	0	12	15	3	1	-9	.	.	.	.
O=C(NC(NNc1ccc([N+](=O)[O-])cc1)(C(F)(F)F)C(F)(F)F)c1ccccc1Cl	7	25	-8	37	2	0	.	.	.	.
CC(Sc1ccc(Cl)cc1)C(=O)NNC(=O)c1ccco1 (stereo not drawn)	0	2	.	9	-13	-8	.	.	.	.
CN(CCCNC(=O)Cn1c(=O)c2cccn2c2ccccc21)Cc1ccccc1	1	33	-1	-14	-23	-17	.	.	.	.
Cc1ccc(CNC(=O)C(NS(=O)(=O)c2cccc3nsnc23)C(C)C)cc1 (stereo not drawn)	4	38	-17	-19	-12	-18	.	.	.	.
COc1ccc(N(C)S(=O)(=O)c2cccc(C(=O)Nc3nc(C)c(C(C)=O)s3)c2)cc1	27	22	.	62*	-1	8	38*	57*	15*	13
COc1ccccc1NC(=O)c1ccc(NC(=O)COC(=O)CCC2CCCC2)cc1	14	3	-9	58*	-15	-17	19	17	3	6
COc1cc(CN2C[C@@H](CO)O[C@@H](n3cnc4c(NC5CCC5)ncnc43)C2)cc(OC)c1OC	2	.	.	-4	.	.	.	.	.	.
COC(=O)[C@@]12CCCCN1[C@H](c1ccc(-c3cccc(Cl)c3)c(OC)c1)[C@H]1C(=O)N(C)C(=O)[C@H]12	6	23	.	-1	-28	-20	.	.	.	.
